Most compounds without a hit are left out; they make up all but 1.3% or so of the library.
Hck Nef HTS: inhibitors of Nef-activated human Hck kinase, primary screen, biochemical, Z-Lyte FRET, 384-well, Hck-YEEI; Recombinant Hck-YEEI plus Nef, Z-Lyte FRET kinase assay; hit rate 0.68% among 220,000; AID 463187, 2010; Tyrosine-protein kinase HCK (Homo sapiens), P08631; inhibition, % at 20 µM;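 active = Hck-Nef kinase inhibition above about 50%, limit read from the data; inactive = inhibition below that limit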
Mdm2 ligase inh: MDM2-luciferase reporter signal enhancers, primary screen, MDM2 E3 ligase inhibitor project, cell-based, luminescence, 1536-well. E3 ubiquitin-protein ligase Mdm2 (Homo sapiens), Q00987. cell-based MDM2 ubiquitination luciferase reporter, 2 h; 0 = plate control, 100 = twice control, blank-subtracted. signal enhancement, % at 5 µM. hit rate 0.11% among 210,000. AID 1230, 2008;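 active = signal enhancement of 30% or more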;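 also: luminescence tracks abundance of the self-degrading MDM2-luciferase fusion protein; higher signal means inhibition of MDM2 E3 ligase activity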
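Assay system: mammalian cells stably expressing self-ubiquitinating, self-degrading MDM2 E3–luciferase fusion. Quantity: 2000 cells in each well. Medium: DMEM culture medium. Compound dosing: single-point 5 µM. Timing: cell settling 4 h, compound treatment 2 h, both 37 °C. Technique: luciferase luminescence. Read-out basis: percent signal gain over controls, blank-subtracted. Benchmarks: plate controls and plate blanks.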
TAG inh: inhibitors of triacylglycerol accumulation, primary screen, cell-based, uHTS, fluorescence, H9c2. inhibition, % at 12.5 µM. H9c2 cells, Nile Red lipid (TAG) fluorescence; cells loaded with 200 µM oleic acid. hit rate 0.66% among 230,000;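 active = pattern-corrected inhibition of lipid staining of at least 50% with the nuclear-stain viability signal not falling by more than 50%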
PKD1 kinase inh: inhibitors of human PKD1 kinase, biochemical, fluorescence polarization; Serine/threonine-protein kinase D1 (Homo sapiens), Q15139; PKD1 kinase fluorescence polarization assay; inhibition, % (test concentration not listed); hit rate 0.056% among 200,000; in the data active = inhibition above about 50%
PERK inhibitor: block of dimerizer-induced PERK translation repression, primary screen, PERK inhibitor project, CHO PERK-DD cells, SEAP luminescence, HTS. Eukaryotic translation initiation factor 2-alpha kinase 3 (Homo sapiens), Q9NZJ5. hit rate 0.17% among 220,000. inhibition, % at 5.6 µM. CHO PERK-DD fusion, SEAP luminescence translation reporter;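 active = inhibition above the mean inhibition of all tested compounds plus 3 SD, set separately per screening campaign, cut at about 2.9% in these data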;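 also: PERK kinase domain activated by AP20187 dimerizer at 100 nM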
Target sequence (Q9NZJ5 whole entry, looked up, the tested form may be a part): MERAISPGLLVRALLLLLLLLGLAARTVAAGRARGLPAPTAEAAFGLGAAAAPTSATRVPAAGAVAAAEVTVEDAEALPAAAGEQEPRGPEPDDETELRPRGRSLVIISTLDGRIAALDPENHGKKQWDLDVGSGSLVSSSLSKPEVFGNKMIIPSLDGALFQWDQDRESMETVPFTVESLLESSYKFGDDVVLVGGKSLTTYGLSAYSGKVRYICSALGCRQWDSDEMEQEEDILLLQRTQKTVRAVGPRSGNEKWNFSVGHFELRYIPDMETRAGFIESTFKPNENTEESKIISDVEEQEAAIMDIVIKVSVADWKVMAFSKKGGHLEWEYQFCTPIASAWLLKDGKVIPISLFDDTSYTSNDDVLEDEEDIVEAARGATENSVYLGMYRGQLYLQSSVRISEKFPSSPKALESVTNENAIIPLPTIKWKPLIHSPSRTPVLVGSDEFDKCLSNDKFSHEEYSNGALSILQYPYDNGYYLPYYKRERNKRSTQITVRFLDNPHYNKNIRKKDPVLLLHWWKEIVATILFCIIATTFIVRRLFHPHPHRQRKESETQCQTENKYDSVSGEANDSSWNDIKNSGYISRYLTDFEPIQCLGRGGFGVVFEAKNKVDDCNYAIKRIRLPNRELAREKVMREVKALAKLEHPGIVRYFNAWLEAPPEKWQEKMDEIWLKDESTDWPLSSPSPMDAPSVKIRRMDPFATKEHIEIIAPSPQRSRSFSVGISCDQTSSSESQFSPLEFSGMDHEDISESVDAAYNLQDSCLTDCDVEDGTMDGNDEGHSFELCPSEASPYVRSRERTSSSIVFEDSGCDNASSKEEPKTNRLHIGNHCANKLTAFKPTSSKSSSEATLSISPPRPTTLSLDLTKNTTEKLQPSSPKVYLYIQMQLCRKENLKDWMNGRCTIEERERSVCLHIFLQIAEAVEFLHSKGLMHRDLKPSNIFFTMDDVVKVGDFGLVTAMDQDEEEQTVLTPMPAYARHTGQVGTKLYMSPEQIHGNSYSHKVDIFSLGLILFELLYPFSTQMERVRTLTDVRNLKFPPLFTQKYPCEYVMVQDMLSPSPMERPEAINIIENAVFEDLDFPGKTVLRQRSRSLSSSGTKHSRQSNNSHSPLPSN
Rad51 HR inh: human RAD51 strand exchange inhibitors, primary screen, biochemical, fluorescence; hRad51 DNA strand exchange, fluorescence dequenching; DNA repair protein RAD51 homolog 1 (Homo sapiens), Q06609; hit rate 0.085% among 200,000; inhibition, % at 10 µM;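 active = inhibition above 40% at the single screening dose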
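Test system: preformed human Rad51 ssDNA filaments. Compound dosing: single dose, 10 µM final compound. Incubation: filaments 15 min 37 °C, then compound 30 min. Technique: FRET fluorescence dequenching, excitation 485 nm, emission 520 nm. Read-out basis: percent inhibition from fluorescence, normalised to plate control and blank means. Benchmarks: plate controls and plate blanks.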
Each line names hits and unclear results; the compound was inactive in the other large screens; ! = not active in a repeat.

CCCCc1nc2sc3c(=O)n(N)cnc3c2c2c1CCC2	PERK inhibitor 3.0 (no result: TAG inh)
O=c1cnnc(N/N=C/c2cccs2)[nH]1	PERK inhibitor 4.0 (no result: PKD1 kinase inh)
Cc1ccc(OCC(=O)N(C)CC(=O)Nc2cccc(F)c2)cc1	none (no result: Hck Nef HTS, Mdm2 ligase inh, PKD1 kinase inh, PERK inhibitor, Rad51 HR inh)
Cc1cc(NC(=O)c2cc(C(C)(C)C)oc2C)no1	none (no result: PKD1 kinase inh)
Nc1nc(Cl)nc(N(c2ccccc2)c2ccccc2)n1	none
Cn1nc(C(=O)OCc2ccc(Br)cc2F)c2ccccc2c1=O	none
CCOc1ccccc1C(=O)Nc1nccs1	Rad51 HR inh 134
CN1N=C(C(F)(F)F)CC1=O	none
C[C@@]12C(=O)Nc3ccc(Cl)cc3C(=O)N1[C@H]1c3cc(Cl)ccc3OC[C@@H]1[C@@H]2c1ccccc1	none (no result: Hck Nef HTS, Mdm2 ligase inh, PKD1 kinase inh, PERK inhibitor, Rad51 HR inh)
COc1ccccc1-c1sc2cc3c(cc2c1-c1ccc(OCCN2CCCCC2)cc1)OCO3	TAG inh 63 (no result: Hck Nef HTS, Mdm2 ligase inh, PKD1 kinase inh, PERK inhibitor, Rad51 HR inh)
COc1ccccc1NC(=S)N=Nc1c(O)[nH]c2ccc(Br)cc12	TAG inh 50 (no result: PKD1 kinase inh)
Cc1ccc(NC(=O)/C=C/c2ccco2)cc1S(=O)(=O)N1CCCCCC1	none (no result: Hck Nef HTS, Mdm2 ligase inh, PKD1 kinase inh, PERK inhibitor, Rad51 HR inh)
O=C(Nc1ccc(S(=O)(=O)NC2=NCCCCC2)cc1)C1COc2ccccc2O1 (stereo unspecified)	Rad51 HR inh 40.5 (no result: Mdm2 ligase inh, PKD1 kinase inh)
N#Cc1c(-c2ccccc2)nc(SCC(=O)N2c3ccccc3Sc3ccccc32)[nH]c1=O	Hck Nef HTS 82.0 (no result: PKD1 kinase inh, Rad51 HR inh)
O=C(CN1CCOCC1)Nc1ncc(Br)cc1Br	PERK inhibitor 3.2
Cc1ccc(-n2c(C)cc(C(=O)COc3c(CO)cc(F)cc3CO)c2C)cc1C	none (no result: TAG inh)
O=C(CCc1ccccc1)NCC(=O)N/N=C/c1ccc(O)cc1O	PERK inhibitor 3.4 (no result: PKD1 kinase inh)
Nc1nc(CCl)nc(N(c2ccccc2)c2ccccc2)n1	TAG inh 80 (no result: PKD1 kinase inh)
COc1ccc(OCC(O)Cn2c(=N)n(Cc3ccccc3)c3ccccc32)cc1 (stereo unspecified)	none
COc1ccc(C2NCCc3c2[nH]c2ccccc32)cc1CN1CCc2cc(OC)c(OC)cc2C1C (stereo unspecified)	none (no result: PKD1 kinase inh)
COc1ccccc1NC(=O)NCC(=O)Nc1ccc(F)c(F)c1	none
O=C(CN1CCOCC1)Nc1ccc(Br)cn1	none (no result: TAG inh)
COc1ccc(-c2sc3cc4c(cc3c2-c2ccc(OCCN3CCOCC3)cc2)OCO4)cc1	none (no result: Hck Nef HTS, Mdm2 ligase inh, PKD1 kinase inh, PERK inhibitor, Rad51 HR inh)
N=c1n(Cc2ccc(Cl)cc2)c2ccccc2n1CC(O)COc1ccccc1 (stereo unspecified)	TAG inh 73
O=C(CN1CCN(c2ccc(O)cc2)CC1)Nc1cc(S(=O)(=O)N2CCCCC2)ccc1Cl	Hck Nef HTS 61
N#CC1(C#N)CC(C=O)=C(N)C1(C#N)CC(=O)C12CC3CC(CC(C3)C1)C2 (stereo unspecified)	none
Cc1ccccc1NC(=O)Cn1nnc(C(=O)NCc2ccco2)c1N	none (no result: TAG inh)
CSC1=N/C(=C\c2ccccc2)C(=O)N1C	none (no result: TAG inh)
NNC(=O)[C@H](Cc1ccccc1)NC(=O)Nc1ccc2c(c1)OCCO2	none (no result: PKD1 kinase inh)
CC(C)Cc1nc2sc3c(=O)n(N)cnc3c2c2c1COC(C)(C)C2	none (no result: TAG inh)
C[C@H]1CN([C@@H](C)CO)C(=O)c2cccc(NC(=O)Nc3ccc(C(F)(F)F)cc3)c2O[C@@H]1CN(C)Cc1ccc(Cl)c(Cl)c1	TAG inh 56 (no result: Hck Nef HTS, Mdm2 ligase inh, PKD1 kinase inh, PERK inhibitor, Rad51 HR inh)
COc1ccc(C(=O)Nc2sc(C)c(C)c2CN2CC(C)OC(C)C2)cc1 (stereo unspecified)	none (no result: TAG inh)
N#C/C(=C\c1ccc(-c2ccc([N+](=O)[O-])cc2)o1)C(=O)Nc1nc(-c2cccs2)cs1	Hck Nef HTS 67 (no result: Mdm2 ligase inh, PKD1 kinase inh)
COC(=O)[C@@H](Cc1ccccc1)NC(=O)Cn1cnc2c(SC)nc(N)nc21	none (no result: Hck Nef HTS, Mdm2 ligase inh, PKD1 kinase inh, PERK inhibitor, Rad51 HR inh)
C[C@@]12C(=O)Nc3cc(F)c(F)cc3C(=O)N1[C@H]1c3cc(Cl)ccc3OC[C@@H]1[C@@H]2c1ccccc1	TAG inh 63.0 (no result: Hck Nef HTS, Mdm2 ligase inh, PKD1 kinase inh, PERK inhibitor, Rad51 HR inh)
CCOc1ccccc1NC(=O)Cn1nnc(C(=O)NCc2ccco2)c1N	TAG inh 66 (no result: Rad51 HR inh)
CCCc1cc(C(=O)Nc2cc(Br)ccc2O)no1	PERK inhibitor 3.1
C=C1CCN(C(C(=O)OC)C(C)C)S(=O)(=O)c2ccccc21 (stereo unspecified)	Mdm2 ligase inh 33.4 (no result: PKD1 kinase inh, PERK inhibitor)
COc1ccccc1C(=O)NCCC(=O)NCC(c1ccccc1)N(C)C (stereo unspecified)	none (no result: Hck Nef HTS, Mdm2 ligase inh, PKD1 kinase inh, PERK inhibitor, Rad51 HR inh)
CCN(CC)Cc1cc(C(=O)O)c(C)o1	Mdm2 ligase inh 32
CC(NC(=O)Cc1ccccc1)C1COc2ccccc2O1 (stereo unspecified)	PERK inhibitor 3.1
CC1=NN(Cc2c(C)nn(Cc3ccccc3)c2C)C(C)(C)C1	none (no result: Rad51 HR inh)
N#Cc1c(-c2ccccc2)nc(SCC(=O)N(c2ccccc2)c2ccccc2)[nH]c1=O	none (no result: TAG inh)
O=C1NC(=O)c2cc(NC(=O)C3COc4ccccc4O3)ccc21 (stereo unspecified)	Mdm2 ligase inh 43.5
O=C(CNC(=O)c1cccs1)N/N=C/c1ccc(O)cc1O	none
COc1ccccc1NC(=O)Nc1ccc(F)c(F)c1	Rad51 HR inh 41 (no result: TAG inh)
CCOc1ccc(OCC)c(NC(=O)CN(C)S(=O)(=O)c2cnc[nH]2)c1	none
